Converted amounts (≈) assume the structure as drawn.

The first assay deals with Mycobacterium avium-intracellulare. In words: Antimycobacterial activity against Mycobacterium avium-intracellulare isolate 1956 after 8 days by resazurin microtiter based colorimetric assay. The format is functional. To be noted: isolate 1956, 192 h. Summed up:
(§1)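 Resazurin microtiter plate MIC, read by visual scan for growth, in Mueller Hinton II broth. Strains include clinical isolates of M. abscessus complex, M. chelonae, M. avium, M. intracellulare, M. xenopi, P. aeruginosa PAO-1 and S. aureus ATCC 25923.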
(In general: Resazurin is reduced to fluorescent resorufin, in cell work by metabolically active cells.)
As usually defined, the MIC is the smallest concentration in the dilution series that meets the test's criterion for growth inhibition. Read a low MIC as inhibition by little substance. Take `CCCCCCCNC(=O)c1cc2c(C)cc(C)cc2[nH]1`: the MIC was > 32 µg/mL.
Still for that read-out and setting: then `Cc1cc(C)c2cc(C(=O)NC(C)C34CC5CC(CC(C5)C3)C4)[nH]c2c1` (stereo unspecified), with > 32 µg/mL.

The next assay concerns Mycobacterium tuberculosis. In words: Antimycobacterial activity against Mycobacterium tuberculosis H37Rv MC2-6206 after 8 days by resazurin microtiter based colorimetric assay. Format: functional. To be noted: H37Rv MC2-6206, 192 h. A digest of the protocol: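 MIC was measured by resazurin microtiter colorimetric assay with visual growth scoring. Medium was 7H9-ADC–0.05% tyloxapol with 0.2% casaminoacids, 48 µg/ml pantothenate and 50 µg/ml L-leucine.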
As to `CCCCCCCNC(=O)c1cc2ccccc2[nH]1`, the MIC is > 10 µg/mL.
On the same count and under the same terms, then `O=C(NC1CCCCCC1)c1cc2ccccc2[nH]1`, with > 5 µg/mL.
The same measure, in the same setting: as for `O=C(NC1CCCC1)c1cc2ccccc2[nH]1`, the figure is > 10 µg/mL; as for `O=C(NCc1cccc(Cl)c1)c1cc2ccccc2[nH]1`, > 5 µg/mL.
The same measure, in the same setting: as for `Cc1cc(C)c2cc(C(=O)NCc3cccc(Cl)c3)[nH]c2c1`, the figure is > 5 µg/mL.
Regarding `CCCCCCCNC(=O)c1cc2c(C)cc(C)cc2[nH]1`, the minimal inhibitory concentration (MIC) was > 5 µg/mL.
Same read-out and setting: then `O=C(NC1CCCCC1)c1cc2ccccc2[nH]1`, with > 10 µg/mL; and `Cc1cc(C)c2cc(C(=O)NC(C)C34CC5CC(CC(C5)C3)C4)[nH]c2c1` (stereo unspecified), with 0.31 µg/mL (≈ 0.884 µM); and `C[C@H]1CC[C@H](NC(=O)c2cc3ccccc3[nH]2)CC1`, with > 10 µg/mL.
Same read-out and setting: then `CCCCCCCCNC(=O)c1cc2ccccc2[nH]1`, with > 10 µg/mL.

Tested on in another assay: not listed separately
In words: Antimycobacterial activity against Mycobacterium bolletii ATCC 14472 after 8 days by resazurin microtiter based colorimetric assay. The format is functional. The settings on record: Mycobacteroides abscessus, ATCC 14472, 192 h. Summed up: as §1
Regarding `CCCCCCCNC(=O)c1cc2ccccc2[nH]1`, the minimal inhibitory concentration (MIC) was > 32 µg/mL.
Still for that read-out and setting: as for `O=C(NC1CCCCCC1)c1cc2ccccc2[nH]1`, the figure is > 32 µg/mL; as for `O=C(NC1CCCC1)c1cc2ccccc2[nH]1`, > 32 µg/mL; as for `O=C(NCc1cccc(Cl)c1)c1cc2ccccc2[nH]1`, > 32 µg/mL.
Same read-out and setting: then `Cc1cc(C)c2cc(C(=O)NCc3cccc(Cl)c3)[nH]c2c1`, with > 32 µg/mL; and `CCCCCCCNC(=O)c1cc2c(C)cc(C)cc2[nH]1`, with 32 µg/mL (≈ 112 µM).
Same read-out and setting: as for `O=C(NC1CCCCC1)c1cc2ccccc2[nH]1`, the figure is > 32 µg/mL; as for `Cc1cc(C)c2cc(C(=O)NC(C)C34CC5CC(CC(C5)C3)C4)[nH]c2c1` (stereo unspecified), 16 µg/mL (≈ 45.6 µM); as for `C[C@H]1CC[C@H](NC(=O)c2cc3ccccc3[nH]2)CC1`, > 32 µg/mL.
Turning to `CCCCCCCCNC(=O)c1cc2ccccc2[nH]1`, the minimal inhibitory concentration (MIC) is > 32 µg/mL.

For a further assay, the system named is Mycobacteroides abscessus. In words: Antimycobacterial activity against Mycobacterium abscessus ATCC 19977 after 8 days by resazurin microtiter based colorimetric assay. Format: functional. The settings on record: ATCC 19977, 192 h. A digest of the protocol: as §1
With `CCCCCCCNC(=O)c1cc2ccccc2[nH]1`, the MIC is > 32 µg/mL.
For `O=C(NC1CCCCCC1)c1cc2ccccc2[nH]1`, the minimal inhibitory concentration (MIC) is > 32 µg/mL.
In the case of `O=C(NC1CCCC1)c1cc2ccccc2[nH]1`, the MIC is > 32 µg/mL.
`O=C(NCc1cccc(Cl)c1)c1cc2ccccc2[nH]1`: the MIC is > 32 µg/mL.
Same read-out and setting: as for `Cc1cc(C)c2cc(C(=O)NCc3cccc(Cl)c3)[nH]c2c1`, the figure is > 32 µg/mL; as for `CCCCCCCNC(=O)c1cc2c(C)cc(C)cc2[nH]1`, > 32 µg/mL.
Still for that read-out and setting: as for `O=C(NC1CCCCC1)c1cc2ccccc2[nH]1`, the figure is > 32 µg/mL; as for `Cc1cc(C)c2cc(C(=O)NC(C)C34CC5CC(CC(C5)C3)C4)[nH]c2c1` (stereo unspecified), 16 µg/mL (≈ 45.6 µM).
As to `C[C@H]1CC[C@H](NC(=O)c2cc3ccccc3[nH]2)CC1`, the MIC is > 32 µg/mL.
On the same count and under the same terms, then `CCCCCCCCNC(=O)c1cc2ccccc2[nH]1`, with > 32 µg/mL.

Tested on in the next assay: not listed separately
In words: Antimycobacterial activity against Mycobacterium massiliense isolate CIP108297 after 8 days by resazurin microtiter based colorimetric assay. The format is functional, Mycobacterium abscessus subsp. massiliense. The settings on record: Mycobacteroides abscessus, isolate CIP108297, 192 h. A digest of the protocol: as §1
In the case of `CCCCCCCNC(=O)c1cc2ccccc2[nH]1`, the MIC was > 32 µg/mL.
Same read-out and setting: as for `O=C(NC1CCCCCC1)c1cc2ccccc2[nH]1`, the figure is > 32 µg/mL; as for `O=C(NC1CCCC1)c1cc2ccccc2[nH]1`, > 32 µg/mL.
On to `O=C(NCc1cccc(Cl)c1)c1cc2ccccc2[nH]1`, for which the minimum inhibitory concentration (MIC) is > 32 µg/mL.
Same read-out and setting: as for `Cc1cc(C)c2cc(C(=O)NCc3cccc(Cl)c3)[nH]c2c1`, the figure is > 32 µg/mL; as for `CCCCCCCNC(=O)c1cc2c(C)cc(C)cc2[nH]1`, > 32 µg/mL; as for `O=C(NC1CCCCC1)c1cc2ccccc2[nH]1`, > 32 µg/mL.
Same read-out and setting: then `Cc1cc(C)c2cc(C(=O)NC(C)C34CC5CC(CC(C5)C3)C4)[nH]c2c1` (stereo unspecified), with 8 µg/mL (≈ 22.8 µM); and `C[C@H]1CC[C@H](NC(=O)c2cc3ccccc3[nH]2)CC1`, with > 32 µg/mL; and `CCCCCCCCNC(=O)c1cc2ccccc2[nH]1`, with > 32 µg/mL.

The next assay relates to Mycobacteroides chelonae. In words: Antimycobacterial activity against Mycobacterium chelonae ATCC 35752 after 8 days by resazurin microtiter based colorimetric assay. The format is functional. The settings on record: ATCC 35752, 192 h. A digest of the protocol: as §1
For `CCCCCCCNC(=O)c1cc2ccccc2[nH]1`, the MIC is > 32 µg/mL.
Still for that read-out and setting: then `O=C(NC1CCCCCC1)c1cc2ccccc2[nH]1`, with > 32 µg/mL; and `O=C(NC1CCCC1)c1cc2ccccc2[nH]1`, with > 32 µg/mL; and `O=C(NCc1cccc(Cl)c1)c1cc2ccccc2[nH]1`, with > 32 µg/mL.
Turning to `Cc1cc(C)c2cc(C(=O)NCc3cccc(Cl)c3)[nH]c2c1`, the MIC is > 32 µg/mL.
With `CCCCCCCNC(=O)c1cc2c(C)cc(C)cc2[nH]1`, the minimal inhibitory concentration (MIC) is > 32 µg/mL.
Consider `O=C(NC1CCCCC1)c1cc2ccccc2[nH]1`, for which the MIC is > 32 µg/mL.
`Cc1cc(C)c2cc(C(=O)NC(C)C34CC5CC(CC(C5)C3)C4)[nH]c2c1` (stereo unspecified) yielded a minimal inhibitory concentration (MIC) of 16 µg/mL (≈ 45.6 µM).
Still for that read-out and setting: then `C[C@H]1CC[C@H](NC(=O)c2cc3ccccc3[nH]2)CC1`, with > 32 µg/mL.
Turning to `CCCCCCCCNC(=O)c1cc2ccccc2[nH]1`, the MIC is > 32 µg/mL.

Tested on in another assay: not listed separately
In words: Antimycobacterial activity against Mycobacterium massiliense isolate CRM0019 after 8 days by resazurin microtiter based colorimetric assay. Format: functional, Mycobacterium abscessus subsp. massiliense. The settings on record: Mycobacteroides abscessus, isolate CRM0019, 192 h. Summed up: as §1
`CCCCCCCNC(=O)c1cc2ccccc2[nH]1`: the MIC was > 32 µg/mL.
Same read-out and setting: as for `O=C(NC1CCCCCC1)c1cc2ccccc2[nH]1`, the figure is > 32 µg/mL; as for `O=C(NC1CCCC1)c1cc2ccccc2[nH]1`, > 32 µg/mL; as for `O=C(NCc1cccc(Cl)c1)c1cc2ccccc2[nH]1`, > 32 µg/mL.
Still for that read-out and setting: then `Cc1cc(C)c2cc(C(=O)NCc3cccc(Cl)c3)[nH]c2c1`, with > 32 µg/mL; and `CCCCCCCNC(=O)c1cc2c(C)cc(C)cc2[nH]1`, with > 32 µg/mL.
The same measure, in the same setting: as for `O=C(NC1CCCCC1)c1cc2ccccc2[nH]1`, the figure is > 32 µg/mL.
The molecule `Cc1cc(C)c2cc(C(=O)NC(C)C34CC5CC(CC(C5)C3)C4)[nH]c2c1` (stereo unspecified) came in with an MIC of 8 µg/mL (≈ 22.8 µM).
Still for that read-out and setting: then `C[C@H]1CC[C@H](NC(=O)c2cc3ccccc3[nH]2)CC1`, with > 32 µg/mL; and `CCCCCCCCNC(=O)c1cc2ccccc2[nH]1`, with > 32 µg/mL.

A further assay relates to Mycolicibacterium smegmatis. In words: Antimycobacterial activity against Mycobacterium smegmatis isolate MC2 155 after 8 days by resazurin microtiter based colorimetric assay. The settings on record: str. MC2 155, 192 h. The format is functional.
Consider `CCCCCCCNC(=O)c1cc2ccccc2[nH]1`, for which the minimal inhibitory concentration (MIC) was > 25 µg/mL.
The same measure, in the same setting: as for `O=C(NC1CCCCCC1)c1cc2ccccc2[nH]1`, the figure is > 20 µg/mL; as for `O=C(NC1CCCC1)c1cc2ccccc2[nH]1`, > 25 µg/mL; as for `O=C(NCc1cccc(Cl)c1)c1cc2ccccc2[nH]1`, > 20 µg/mL.
The same measure, in the same setting: as for `Cc1cc(C)c2cc(C(=O)NCc3cccc(Cl)c3)[nH]c2c1`, the figure is > 20 µg/mL; as for `CCCCCCCNC(=O)c1cc2c(C)cc(C)cc2[nH]1`, 5 µg/mL (≈ 17.5 µM).
Same read-out and setting: as for `O=C(NC1CCCCC1)c1cc2ccccc2[nH]1`, the figure is > 25 µg/mL; as for `Cc1cc(C)c2cc(C(=O)NC(C)C34CC5CC(CC(C5)C3)C4)[nH]c2c1` (stereo unspecified), > 20 µg/mL.
For `C[C@H]1CC[C@H](NC(=O)c2cc3ccccc3[nH]2)CC1`, the minimal inhibitory concentration (MIC) is > 25 µg/mL.
On the same count and under the same terms, then `CCCCCCCCNC(=O)c1cc2ccccc2[nH]1`, with > 25 µg/mL.

A further assay relates to Mycobacterium avium. In words: Antimycobacterial activity against Mycobacterium avium isolate 104 after 8 days by resazurin microtiter based colorimetric assay. To be noted: isolate 104, 192 h. Format: functional. Summed up: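 M. avium 104 MICs were read by resazurin microtiter colorimetric assay in 96-well plates, with growth scored visually, in Mueller Hinton II medium.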
In the case of `CCCCCCCNC(=O)c1cc2c(C)cc(C)cc2[nH]1`, the MIC was > 32 µg/mL.
The same measure, in the same setting: then `Cc1cc(C)c2cc(C(=O)NC(C)C34CC5CC(CC(C5)C3)C4)[nH]c2c1` (stereo unspecified), with > 32 µg/mL.

The test system of the next assay is Mycobacteroides abscessus. In words: Antimycobacterial activity against Mycobacterium abscessus isolate DCI 21 after 8 days by resazurin microtiter based colorimetric assay. Format: functional. The settings on record: isolate DCI 21, 192 h. Summed up:
as §1
For the molecule `CCCCCCCNC(=O)c1cc2ccccc2[nH]1`, the minimal inhibitory concentration (MIC) is > 32 µg/mL.
The same measure, in the same setting: then `O=C(NC1CCCCCC1)c1cc2ccccc2[nH]1`, with > 32 µg/mL; and `O=C(NC1CCCC1)c1cc2ccccc2[nH]1`, with > 32 µg/mL.
Still for that read-out and setting: as for `O=C(NCc1cccc(Cl)c1)c1cc2ccccc2[nH]1`, the figure is > 32 µg/mL; as for `Cc1cc(C)c2cc(C(=O)NCc3cccc(Cl)c3)[nH]c2c1`, > 32 µg/mL.
With `CCCCCCCNC(=O)c1cc2c(C)cc(C)cc2[nH]1`, the minimal inhibitory concentration (MIC) is > 32 µg/mL.
Still for that read-out and setting: as for `O=C(NC1CCCCC1)c1cc2ccccc2[nH]1`, the figure is > 32 µg/mL; as for `Cc1cc(C)c2cc(C(=O)NC(C)C34CC5CC(CC(C5)C3)C4)[nH]c2c1` (stereo unspecified), > 32 µg/mL; as for `C[C@H]1CC[C@H](NC(=O)c2cc3ccccc3[nH]2)CC1`, > 32 µg/mL.
Same read-out and setting: as for `CCCCCCCCNC(=O)c1cc2ccccc2[nH]1`, the figure is > 32 µg/mL.

The next assay relates to Mycobacterium xenopi. In words: Antimycobacterial activity against wild type Mycobacterium xenopi isolate 4042 after 8 days by resazurin microtiter based colorimetric assay. The format is functional. To be noted: isolate 4042, 192 h. Summed up: as §1
`CCCCCCCNC(=O)c1cc2c(C)cc(C)cc2[nH]1`: the MIC was > 32 µg/mL.
The same measure, in the same setting: as for `Cc1cc(C)c2cc(C(=O)NC(C)C34CC5CC(CC(C5)C3)C4)[nH]c2c1` (stereo unspecified), the figure is > 32 µg/mL.
